The source made the active and inactive calls. The calls are words filed in the database; no cut-off is given here.
Assays:
[1] = (§1) Growth inhibition of NCI60 cells; type: functional; details: Homo sapiens; for TGI: read-out: Log TGI (converted)
[2] = Toxicity in mouse at 400 mg/kg, ip; type: organism-based; design: dose 400 mg/kg, route intraperitoneal; details: in vivo
In short: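 Acute toxicity in mice: the drug was formulated so that 400 mg/kg IP was given in 1 mL. Single IP doses of 400, 200 and 100 mg/kg were given (1, 0.5, 0.25 mL/mouse), using the body weight and strain planned for the hollow fiber assay. Mice were followed for 14 days for morbidity (body weight loss) and mortality. If mice died, the dose was halved serially in single mice until a tolerated dose was reached.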

BT-549 = test: Growth inhibition of human BT549 cells; type: functional
MDA-MB-231 = test: Growth inhibition of human MDA-MB-231 cells; type: functional
MDA-MB-435 = test: Growth inhibition of human MDA-MB-435 cells; type: functional
MDA-N = test: Growth inhibition of human MDA-N cells; type: functional
NCI60 = test: as §1; type: functional; details: Homo sapiens
Homo sapiens = species: Homo sapiens; test: Inhibition of human recombinant topoisomerase 2
In short: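 Relaxation assay with recombinant human topoisomerase II (p170), 4 units, and 0.25 µg supercoiled pRYG DNA. Buffer: 50 mM Tris pH 8.0, 120 mM KCl, 10 mM MgCl2, 0.5 mM DTT, 0.5 mM ATP. Drug was added in varying amounts for 45 min at 37 °C. Reactions were stopped with SDS and proteinase K, then extracted with chloroform/isoamyl alcohol. Products were run on a 1% agarose gel and stained with ethidium bromide. Etoposide was the positive control.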

HCT-116 = test: Inhibition of human HCT116 cells; type: functional, cell-based
In short: (§2)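 MTT assay. HCT-116 cells were grown in McCoy's 5a with 10% FBS and 2 mM L-glutamine. A-431 cells were grown in DMEM with 10% FBS and 4 mM L-glutamine. Cells were plated at 10 000/well and dosed after 24 h. HCT-116 was tested at 0.3–100 µM and A-431 at 0.1–100 µM, for 48 h at 37 °C. MTT (final 0.3 mg/mL) was added for 3 h and formazan dissolved in DMSO. A570 was read and % cytotoxicity taken versus untreated control. Makaluvamine C at 10 µM was the positive control.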

A-431 = test: Inhibition of human A431 cells; type: functional, cell-based; in short: as §2

Compound | GI50 [1] | LC50 [1] | TGI [1] | further results
O=C1C(NCCc2ccccc2)=CC2=NCCn3cnc1c32 | 0.166 µM | 5.5 µM | 1.07 µM | 
O=C1C(NCc2ccccc2)=CC2=NCCn3cnc1c32 | 0.617 µM | 14.8 µM | 2.82 µM | MTD [2]: 12.5 mg/kg
O=C1C(NCCc2ccc(O)cc2)=CC2=NCCn3cnc1c32 | 2.51 µM | 40.7 µM | 14.1 µM | 
CC(=O)NC1=C(C)C(=O)c2nc(C)n3c2C1=NCC3 | 52.5 µM |  | 81.3 µM | GI50 (BT-549): < 0.01 µM; GI50 (MDA-MB-231): 12.9 µM; GI50 (MDA-MB-435): 19.1 µM; GI50 (MDA-N): 18.6 µM; Activity (NCI60): inactive
NC1=CC2=NCCn3cnc(c32)C1=O | 4.57 µM | 35.5 µM | 12.3 µM | 
O=C1C(NCCc2c[nH]c3ccccc23)=CC2=NCCn3cnc1c32 | 0.234 µM | 6.76 µM | 0.871 µM | Activity (Homo sapiens): Active
CC(=O)NC1=C(C)C(=O)c2ncn3c2C1=NCC3 | 46.8 µM |  |  | Activity (NCI60): inactive
COCc1nc2c3n1CCN=C3C=C(N)C2=O |  |  |  | IC50 (HCT-116): 3 µM; IC50 (A-431): 3 µM
O=C1C(NCCO)=CC2=NCCn3cnc1c32 | 1.1 µM | 20 µM | 4.27 µM | 
CC(=O)NC1=C(C)C(=O)c2nc(COC(C)=O)n3c2C1=NCC3 |  |  |  | Activity (NCI60): inactive
COc1cc([C@@H]2c3cc4c(cc3[C@@H](O[C@@H]3O[C@@H]5CO[C@@H](C)O[C@H]5[C@H](O)[C@H]3O)[C@H]3COC(=O)[C@H]23)OCO4)cc(OC)c1O |  |  |  | Activity (Homo sapiens): Active

— ChEMBL document CHEMBL1148779, “Synthesis and biological evaluation of imidazoquinoxalinones, imidazole analogues of pyrroloiminoquinone marine natural products” (J Med Chem, 2007)
